Data on 11 compounds can be found in paper PMC2748767 (Journal of medicinal chemistry, 2009).

Usually IC50 stands for the concentration needed to halve the response being measured. As usually defined, the half-life is the time needed for the level to fall by half in the phase considered.

The test system of one series is CEM cells. Nature of the series: Cytostatic activity in CEM cells. In kind it is cell-based. The conditions noted are these: Homo sapiens, CCRF-CEM, read-out: Cytostatic activity IC50 CEM.
Series [1] is described as follows: Hydrolysis of ProTides in crude CEM cell extracts. The conditions noted are these: 10 μM, 37 °C; for conversion in CEM cell extracts: within one hour of incubation. In kind it is in vitro ADME, human. Put shortly: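 Exponentially growing CEM cells were washed twice in PBS, resuspended in PBS and sonicated. The extract was cleared by centrifugation (10 min, 15,000 rpm) and frozen at -20 °C. Test compound (10 μM) was incubated in crude extract at 37 °C for 30, 60 and 120 min. Aliquots were quenched in cold methanol and centrifuged, and supernatants went to reverse-phase C18 HPLC. Results are given as percent disappearance of intact parent.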

Series [2] is described as follows: Hydrolysis of ProTides in tonsil extracts. The conditions noted are these: data not shown. Format: in vitro ADME, human. The procedure, abridged:
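Tonsil tissues were washed twice in PBS, resuspended in PBS and homogenised mechanically. The extract was cleared by centrifugation (10 min, 15,000 rpm) and frozen at -20 °C. Test compound (10 μM) was incubated in crude extract at 37 °C for 30, 60 and 120 min. Aliquots were quenched in cold methanol and centrifuged, and supernatants went to reverse-phase C18 HPLC to separate parent from hydrolysis products.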

Another series deals with carboxypeptidase Y (Saccharomyces cerevisiae, UniProt P00729). Nature of the series: Carboxypeptidase Y-mediated cleavage monitored by 31P-NMR. In kind it is in vitro ADME. The conditions noted are these: for conversion by carboxypeptidase Y (in words): d6-acetone and trizma buffer pH 7.6, 31P-NMR; for half-life: yeast, carboxypeptidase Y (isolated enzyme), pH 7.6. The procedure, abridged:
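Test compound was dissolved in d6-acetone plus trizma buffer (pH 7.6). A 31P-NMR blank spectrum was recorded for each sample before carboxypeptidase Y was added, and conversion was then followed by 31P-NMR.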

Series [3] relates to thymidine kinase-deficient (TK-) HSV-1 KOS strain resistant to ACV (ACVr). Nature of the series: Anti-TK-deficient HSV-1. Format: cell-based. The conditions noted are these: versus HSV-1 and HSV-2.
The test system of the next series is HIV-1 X4LAI.04. In words: Anti-HIV-1 assay in MT-4 cell cultures. In kind it is cell-based. The conditions noted are these: HIV-1 X4LAI.04 in MT-4 cells, 3 days, 50% suppression of p24 production.
Series [4] in a line: Stability in human serum monitored by 31P-NMR. In kind it is in vitro ADME. The conditions noted are these: after 12 h, 37 °C, DMSO/D2O.
Series [5] can be described thus: Stability in pH 1.0 buffer monitored by 31P-NMR. Format: physicochemical.

The structures appear in SMILES notation. A value given as a limit tells only on which side of the number the result lay.

carboxypeptidase Y, sequence (P00729 112-532): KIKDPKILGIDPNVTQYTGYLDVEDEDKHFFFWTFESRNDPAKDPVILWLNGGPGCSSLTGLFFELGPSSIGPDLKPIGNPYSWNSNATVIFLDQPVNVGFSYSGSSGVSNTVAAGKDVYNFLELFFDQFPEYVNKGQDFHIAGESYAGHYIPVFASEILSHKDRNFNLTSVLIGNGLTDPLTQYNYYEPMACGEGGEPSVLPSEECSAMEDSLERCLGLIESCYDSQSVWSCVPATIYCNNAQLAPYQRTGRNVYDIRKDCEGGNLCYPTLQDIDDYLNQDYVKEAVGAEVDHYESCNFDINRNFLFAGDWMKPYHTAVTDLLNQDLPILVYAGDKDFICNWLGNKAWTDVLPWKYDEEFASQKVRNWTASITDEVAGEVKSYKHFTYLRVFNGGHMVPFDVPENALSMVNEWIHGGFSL

Regarding `CCCOC(=O)[C@H](C)NP(=O)(OCCOCn1cnc2c(=O)[nH]c(N)nc21)Oc1cccc2ccccc12` (some centres unmarked) [Compound 3], the IC50 in the series on CEM cells came out at 22 µM.

Turning to `COC(=O)[C@H](C)NP(=O)(OCCOCn1cnc2c(=O)[nH]c(N)nc21)Oc1cccc2ccccc12` (some centres unmarked) [Compound 4], the IC50 in the series on CEM cells came out at 57 µM. The “conversion in CEM cell extracts” value in series [1] came to 65%. Further, in series [2], the “hydrolysis in tonsil extracts (in words)” value is on record as “efficiently hydrolyse”.

For the compound `Nc1nc2c(ncn2COCCOP(=O)(NC(Cc2ccccc2)C(=O)OCc2ccccc2)Oc2ccccc2)c(=O)[nH]1` (centres unmarked) [Compound 15], the IC50 in the series on CEM cells was 42 µM.

Consider `COC(=O)[C@H](NP(=O)(OCCOCn1cnc2c(=O)[nH]c(N)nc21)Oc1cccc2ccccc12)C(C)C` (some centres unmarked) [Compound 19], for which, at carboxypeptidase Y, the “conversion by carboxypeptidase Y (in words)” value is “not processed”.

In the case of `C[C@H](NP(=O)(OCCOCn1cnc2c(=O)[nH]c(N)nc21)Oc1cccc2ccccc12)C(=O)OCc1ccccc1` (stereo partly drawn) [Compound 2, acyclovir-[1-naphthyl(benzoxy-L-alaninyl)] phosphate], the IC50 in the series with CEM cells came to 17 µM.

As to `CC(C)OC(=O)[C@H](C)NP(=O)(OCCOCn1cnc2c(=O)[nH]c(N)nc21)Oc1ccccc1` (some centres unmarked) [Compound 10], on carboxypeptidase Y (ratio of half-lives versus compound 9), the “times slower conversion by carboxypeptidase Y than 9” value is given as “ca. 150 times”. This compound also gave a half-life on carboxypeptidase Y of 2760 min.

As for `C[C@H](NP(=O)(OCCOCn1cnc2c(=O)[nH]c(N)nc21)Oc1cccc2ccccc12)C(=O)OC(C)(C)C` (some centres unmarked) [Compound 6], the “conversion by carboxypeptidase Y (in words)” value at carboxypeptidase Y is on record as “no conversion at all”. For the same compound, the “stability in CEM cell extracts (in words)” value in series [1] (after a 120 min-incubation period) was “entirely stable”.

On to `COC(=O)[C@H](C)NP(=O)(OCCOCn1cnc2c(=O)[nH]c(N)nc21)Oc1ccccc1` (some centres unmarked) [Compound 8], for which the IC50 with CEM cells turned out to be 67 ± 7.8 µM.

The compound `COC(=O)[C@@H](NP(=O)(OCCOCn1cnc2c(=O)[nH]c(N)nc21)Oc1cccc2ccccc12)C(C)C` (some centres unmarked) [Compound 17] had a half-life at carboxypeptidase Y of 4320 min.

With `Nc1nc2c(ncn2COCCO)c(=O)[nH]1` [ACV (1), acyclovir], the “loss of activity against thymidine kinase-deficient HSV-1” value in series [3] was > 100 fold. For the same compound, in the series on HIV-1 X4LAI.04, the “Antiviral Activity EC50 HIV-1 MT4” value was “inactive”.

Turning to `C[C@H](NP(=O)(OCCOCn1cnc2c(=O)[nH]c(N)nc21)Oc1ccccc1)C(=O)OCc1ccccc1` (some centres unmarked) [Compound 9], the half-life at carboxypeptidase Y was 17 min; in series [5], 660 min. Moreover, the “conversion in CEM cell extracts” value in series [1] was > 95%. The “hydrolysis in tonsil extracts (in words)” value in series [2] is on record as “efficiently hydrolyse”. Further, the “compound still present in human serum” value in series [4] was determined as 56%.
